Reference: ChEMBL document CHEMBL3596100, “The synthesis and biological activity of novel anthracenone-pyranones and anthracenone-furans” (Bioorg Med Chem, 2015)
Active and inactive are the calls of the source. The calls are words filed in the database; no cut-off is given here.

Experiments:
HT-29 = test: Growth inhibition of human HT-29 cells after 72 hrs by MTT assay; type: functional; details: for GI50: HT-29, 72 h
Method in brief: (§1)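 Cells kept in DMEM with 10% FBS, glutamine, penicillin/streptomycin at 37 °C, 5% CO2; plated in duplicate at 2500–4000 cells/well, dosed 24 h later during log growth. After 72 h drug exposure, MTT read at 540 nm. […] Assays in triplicate, standard error reported.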

U-87MG ATCC = test: (§2) Growth inhibition of human U87 cells after 72 hrs by MTT assay; type: functional; method in brief: as §1
MCF7 = test: Growth inhibition of human MCF7 cells after 72 hrs by MTT assay; type: functional; details: for GI50: MCF7, 72 h; method in brief: as §1
A2780 = test: Growth inhibition of human A2780 cells after 72 hrs by MTT assay; type: functional; details: for GI50: A2780, 72 h; method in brief: as §1
NCI-H460 = test: (§3) Growth inhibition of human H460 cells after 72 hrs by MTT assay; type: functional; method in brief: as §1
A-431 = test: Growth inhibition of human A431 cells after 72 hrs by MTT assay; type: functional; details: for GI50: A-431, 72 h; method in brief: as §1
BE(2)-C = test: (§4) Growth inhibition of human BE(2)-C cells after 72 hrs by MTT assay; type: functional; method in brief: as §1
MIA = test: (§5) Growth inhibition of human MIA cells after 72 hrs by MTT assay; type: functional; method in brief: as §1
SMA = test: (§6) Growth inhibition of mouse SMA cells after 72 hrs by MTT assay; type: functional; method in brief: as §1
DU-145 = test: Growth inhibition of human DU145 cells after 72 hrs by MTT assay; type: functional; details: for GI50: DU-145, 72 h; method in brief: as §1
SJ-G2 = test: (§7) Growth inhibition of human SJ-G2 cells after 72 hrs by MTT assay; type: functional; method in brief: as §1
[1] = as §2; type: functional, U-87MG ATCC; details: U-87 MG; method in brief: as §1
[2] = as §3; type: functional; details: NCI-H460, 72 h; method in brief: as §1
[3] = as §4; type: functional; method in brief: as §1
[4] = as §7; type: functional; details: SJ-G2, 72 h; method in brief: as §1
[5] = as §5; type: functional; method in brief: as §1
[6] = as §6; type: functional; method in brief: as §1

Row | Structure (SMILES) | growth inhibition (GI) (HT-29) | growth inhibition (GI) (U-87MG ATCC) | growth inhibition (GI) (MCF7) | growth inhibition (GI) (A2780) | growth inhibition (GI) (NCI-H460) | growth inhibition (GI) (A-431) | growth inhibition (GI) (BE(2)-C) | growth inhibition (GI) (MIA) | growth inhibition (GI) (SMA) | GI50 (HT-29) [µM] | GI50 [1] [µM] | GI50 (MCF7) [µM] | GI50 (A2780) [µM] | GI50 [2] [µM] | GI50 (A-431) [µM] | GI50 (DU-145) [µM] | GI50 [3] [µM] | GI50 [4] [µM] | GI50 [5] [µM] | GI50 [6] [µM] | also measured
1 | Cc1cc2c(c3oc(-c4ccccc4)cc13)C(=O)c1c(OC(C)C)cccc1C2=O | Active | Active | Active | Active | Active | Active | Active | Active | Active |  |  |  |  |  |  |  |  |  |  |  | 
2 | Cc1cc2c(c3oc(-c4ccccc4)cc13)C(=O)c1c(O)cccc1C2=O | Active | Active | Active | Active | Active | Active | Active | Active | Active |  |  |  |  |  |  |  |  |  |  |  | 
3 | CCCc1cc2c(C)cc3c(c2oc1=O)C(=O)c1c(OC(C)C)cccc1C3=O | Active | Active | Active | Active | Active | Active | Active | Active | Active |  |  |  |  |  |  |  |  |  |  |  | growth inhibition (GI) (DU-145): Active; growth inhibition (GI) (SJ-G2): Active
4 | CCCc1cc2c(C)cc3c(c2o1)C(=O)c1c(OC(C)C)cccc1C3=O | Active | Active | Active | Active | Active | Active | Active | Active | Active |  |  |  |  |  |  |  |  |  |  |  | growth inhibition (GI) (DU-145): Active; growth inhibition (GI) (SJ-G2): Active
5 | Cc1cc2c(c3oc(C(=O)c4ccccc4)cc13)C(=O)c1c(O)cccc1C2=O | Active | Active | Active | Active | Active | Active | Active | Active | Active |  |  |  |  |  |  |  |  |  |  |  | 
6 | CCCCCCc1cc2c(C)cc3c(c2oc1=O)C(=O)c1c(OC(C)C)cccc1C3=O | Active | Active | Active | Active | Active | Active | Active | Active |  |  |  |  |  |  |  |  |  |  |  |  | growth inhibition (GI) (DU-145): Active; growth inhibition (GI) (SJ-G2): Active
7 | CCCCCCc1cc2c(C)cc3c(c2o1)C(=O)c1c(OC(C)C)cccc1C3=O | Active | Active | Active | Active | Active | Active | Active | Active | Active |  |  |  |  |  |  |  |  |  |  |  | growth inhibition (GI) (DU-145): Active; growth inhibition (GI) (SJ-G2): Active
8 | Cc1cc2c(c3oc(-c4ccccc4)cc(=O)c13)C(=O)c1c(O)cccc1C2=O | Active | Active | Active | Active | Active | Active | Active | Active | Active |  |  |  |  |  |  |  |  |  |  |  | growth inhibition (GI) (DU-145): Active
9 | Cc1cc2c(c3oc(=O)cc(CCCCl)c13)C(=O)c1c(OC(C)C)cccc1C2=O |  |  |  |  |  |  |  |  |  | 24 | 12 | 8.8 | 12 | 25 | 12 | 24 | 27 | 27 | 17 | 16 | 
10 | CCc1cc(=O)c2c(C)cc3c(c2o1)C(=O)c1c(OC(C)C)cccc1C3=O |  |  |  |  |  |  |  |  |  | 4.8 | 8.7 | 4.3 | 5.8 | 6.9 | 5.7 | 1.9 | 2.2 | 16 | 3.4 | 3.9 | 
11 | CC(=O)c1cc2c(C)cc3c(c2o1)C(=O)c1c(OC(C)C)cccc1C3=O |  |  |  |  |  |  |  |  |  | 9.7 | 8.4 | 3.5 | 5 | 17 | 5.8 | 1.9 | 4.6 | 2.2 | 9.7 | 2.3 | 
12 | Cc1cc2c(c3oc(=O)c(C(C)(C)C)cc13)C(=O)c1c(OC(C)C)cccc1C2=O |  |  |  |  |  |  |  |  |  | 13 | 17 | 14 | 12 | 20 | 17 | 29 | 33 | 12 | 12 | 12 | 
13 | Cc1cc2c(c3oc(CCCC#N)cc13)C(=O)c1c(O)cccc1C2=O |  |  |  |  |  |  |  |  |  | 1.9 | 11 | 4.7 | 6.5 | 15 | 13 | 0.46 | 0.99 | 32 | 2.6 | 5.4 | 
14 | CCCCCCc1cc2c(C)cc3c(c2o1)C(=O)c1c(O)cccc1C3=O |  |  |  |  |  |  |  |  |  | 17 | 25 | 15 | 12 | 17 | 18 | 25 | 21 | 32 | 13 | 9.3 | 
15 | Cc1cc2c(c3oc(CCC(F)(F)F)cc(=O)c13)C(=O)c1c(O)cccc1C2=O |  |  |  |  |  |  |  |  |  | 0.94 | 2.9 | 0.28 | 0.34 | 0.87 | 0.51 | 0.29 | 0.2 | 0.49 | 0.28 | 0.48 | 
16 | Cc1cc2c(c3oc(C(C)O)cc13)C(=O)c1c(OC(C)C)cccc1C2=O (stereo not drawn) |  |  |  |  |  |  |  |  |  | 24 | 35 | 24 | 16 | 17 | 19 | 28 | 20 | 14 | 19 | 29 | 
17 | CCCCCCc1cc(=O)c2c(C)cc3c(c2o1)C(=O)c1c(O)cccc1C3=O | Active | Active | Active | Active | Active | Active | Active | Active |  |  |  |  |  |  |  |  |  |  |  |  | growth inhibition (GI) (DU-145): Active; growth inhibition (GI) (SJ-G2): Active
